Assay results taken from ChEMBL document CHEMBL1122952, “Thromboxane synthetase inhibitors (TXSI). Design, synthesis, and evaluation of a novel series of omega-pyridylalkenoic acids” (J Med Chem, 1985).

How the values were obtained:
Format in all cases: functional
Rattus norvegicus [1] = experiment: Ex vivo percent inhibition against serum TXB2 production after 2 hr at dose 10 mg/kg by oral administration in rat
Rattus norvegicus [2] = experiment: Ex vivo percent inhibition against serum TXB2 production after 24 hr r at dose 1 mg/kg by oral administration in rat
Method in brief: (§1)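 Male Sprague–Dawley rats, 7–8 weeks old, dosed orally. Controls got vehicle alone (2 mL/kg water with a little gum arabic). At 24 h, 1 mL blood was drawn from the abdominal aorta under pentobarbital anesthesia (50 mg/kg ip) and clotted 90 min at 25 °C. Serum TXB2 was measured by radioimmunoassay. % inhibition = [1 − (B/A)] × 100 versus untreated rats.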

Rattus norvegicus [3] = experiment: Ex vivo percent inhibition against serum TXB2 production after 24 hr r at dose 10 mg/kg by oral administration in rat; method in brief: as §1

`O=C(O)CCCC/C=C(\c1ccccc1)c1ccc[n+]([O-])c1` gave an inhibition in vivo at 10 mg/kg (Rattus norvegicus [1]) of 85%.
Work on `NC(=O)CCCC/C=C(\c1ccccc1)c1cccnc1` yielded an inhibition in vivo at 10 mg/kg (Rattus norvegicus [1]) of 93%.
For `O=C(O)CCCCC/C=C(\c1ccccc1)c1cccnc1`, the inhibition in vivo at 1 mg/kg (Rattus norvegicus [2]) was 24%.
`COC(=O)CCCC/C=C(\c1ccccc1)c1cccnc1` showed an inhibition in vivo at 10 mg/kg (Rattus norvegicus [1]) of 92%.
Molecule `CC(C)(CCC/C=C(\c1ccccc1)c1cccnc1)C(=O)O` has an inhibition in vivo at 1 mg/kg (Rattus norvegicus [2]) of 14%.
Molecule `OCCCCC/C=C(\c1ccccc1)c1cccnc1` has an inhibition in vivo at 10 mg/kg (Rattus norvegicus [1]) of 92%.
`O=C(O)CCCCCC/C=C(\c1ccccc1)c1cccnc1` showed an inhibition in vivo at 1 mg/kg (Rattus norvegicus [2]) of 17%.
`CC(C)CSC(CCC/C=C(\c1ccccc1)c1cccnc1)C(=O)O` (stereo unspecified) showed an inhibition in vivo at 1 mg/kg (Rattus norvegicus [2]) of 8%.
Molecule `CCOC(=O)CCCC/C=C(\c1ccccc1)c1cccnc1` has an inhibition in vivo at 1 mg/kg (Rattus norvegicus [2]) of 35% and an inhibition in vivo at 10 mg/kg (Rattus norvegicus [1]) of 90%.
`CC(C)(CCC/C=C(/c1cccnc1)c1cccs1)C(=O)O` was tested, and the inhibition in vivo at 1 mg/kg (Rattus norvegicus [2]) was 17%.
`O=C(O)CCCCCCCC/C=C(\c1ccccc1)c1cccnc1` showed an inhibition in vivo at 1 mg/kg (Rattus norvegicus [2]) of 10% and an inhibition in vivo at 10 mg/kg (Rattus norvegicus [1]) of 92%.
In the case of `CC(C)(O)C(CCC/C=C(\c1ccccc1)c1cccnc1)C(=O)O` (stereo unspecified), the inhibition in vivo at 1 mg/kg (Rattus norvegicus [2]) is reported as 37%.
Work on `O=C(O)CCCC/C=C(\c1ccccc1)c1cccnc1` [(E)-ISBOGREL] yielded an inhibition in vivo at 10 mg/kg (Rattus norvegicus [3]) of 90% and an inhibition in vivo at 1 mg/kg (Rattus norvegicus [2]) of 53%.
